# An excerpt weighted towards active compounds, which were near 3% of everything screened.
# Cneo AK release: causes C. neoformans cell lysis; adenylate kinase release luminescence, 4 h; normalised: neutral wells 0, clomiphene wells 100; lysis activity, % at 15 µM; hit rate 0.2% among 360,000;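 active = mean lysis activity across replicates of at least 80%, whatever share of replicates individually reach that level; inactive = mean lysis activity below 80%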
#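 Material – Cryptococcus neoformans yeast cells · Quantity – 5 × 10^6 yeast cells/mL · Buffer or medium – YPD medium · Compound – single dose · Timing – 4 h static compound exposure, 37 °C, read 1 h post-reagent · Signal – adenylate kinase release luminescence · Read-out basis – lysis from increased AK signal · Benchmarks – Clomiphene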
# S100A4 inh HTS: blocks human S100A4 binding to myosin IIA peptide; hit rate 0.14% among 360,000; S100A4/TAMRA-MyoIIA peptide fluorescence polarization; inhibition, % at 10.7 µM;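 active = mean inhibition of at least 70% across replicates, with every replicate also reaching that level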
# Target sequence (P26447 whole entry, looked up): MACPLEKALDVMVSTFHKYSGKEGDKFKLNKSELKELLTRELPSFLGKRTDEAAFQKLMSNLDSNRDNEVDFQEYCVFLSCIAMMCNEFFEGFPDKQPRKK
#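 Material: S100A4 monomer (human). Medium: Calcium-containing HEPES buffer, pH 7.2. Probe or stimulus: labelled myosin peptide probe, 5 nM. Compound dosing: one concentration per compound. Timing: polarization read 5 min after assay mix addition, stable 5–60 min. Benchmarks: DMSO as neutral control, TFP as positive control.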
# Ecoli rRNA inh: selective bacterial rRNA inhibition in E. coli | E. coli WT GFP vs humanized-ribosome RFP mutants, fluorescence, 24 h; active compounds read low; DMSO median 0, no signal -100 | GFP signal change (wild-type ribosome), % (no concentration beside the values) | hit rate 1.6% among 350,000 | AID 720706;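 active = significant combined selectivity score with lowered wild-type GFP, culture density cut under 30%, mutant RFP and density less affected; inactive = any of these conditions unmet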
# SIRT5 block: blocks human SIRT5 desuccinylation of peptide; Purified SirT5, succinyl-peptide AMC, trypsin-coupled fluorescence; hit rate 1.1% among 330,000; inhibition, % at 15 µM; AID 652115; in the data active = inhibition above about 15%
# Target sequence (Q9NXA8 whole entry, looked up): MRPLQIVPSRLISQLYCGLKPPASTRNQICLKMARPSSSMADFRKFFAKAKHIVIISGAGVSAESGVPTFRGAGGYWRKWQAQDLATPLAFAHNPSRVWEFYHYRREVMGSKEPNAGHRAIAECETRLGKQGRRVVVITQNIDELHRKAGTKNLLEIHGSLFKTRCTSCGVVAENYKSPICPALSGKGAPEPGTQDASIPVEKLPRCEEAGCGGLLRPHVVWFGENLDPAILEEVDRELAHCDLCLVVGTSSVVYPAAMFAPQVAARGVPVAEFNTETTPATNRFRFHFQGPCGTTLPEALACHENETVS
# PGC1a acetyl inh: PGC1a acetylation modulation, inhibitor mode | U2OS PGC1a acetylation, AlphaScreen anti-acetyl-lysine; with virally co-expressed GCN5 acetyltransferase | inhibition, % at 15.6 µM | hit rate 0.17% among 350,000;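 active = every replicate shows inhibition of at least 40%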;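 also: 0% = neutral control wells and 100% = positive control wells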
# Statin myotox sup: suppression of simvastatin myotoxicity | C2C12 myotubes + simvastatin, ATP luminescence, 48 h; scaled: DMSO 0, geranylgeraniol control 100 | rescue of ATP level, % at 7.49 µM | hit rate 0.78% among 330,000 | AID 602340;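 active = mean ATP rescue above about 67%, or every replicate alone reaching that limit, limit read from the data, passing the limit was not always enough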;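 also: myotubes were challenged with 10 µM simvastatin during compound exposure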
# Active calls of the source: *; x = no result given; ! = repeats disagree.
SMILES,Cneo AK release,S100A4 inh HTS,Ecoli rRNA inh,SIRT5 block,PGC1a acetyl inh,Statin myotox sup
C[C@@H]1CN([C@H](C)CO)C(=O)c2cc(-c3ccccc3F)cnc2O[C@H]1CN(C)Cc1cccc(F)c1,0,-3,x,4,-22,-5
C[C@@H]1CN([C@H](C)CO)C(=O)c2cc(NS(=O)(=O)c3ccc(Cl)cc3)ccc2O[C@H]1CN(C)S(=O)(=O)c1ccccc1,4,x,-2,x,-12,-7
CSCCC(NS(=O)(=O)c1ccccc1F)C(=O)NNC(=O)c1csc(N2CCOCC2)n1 (stereo not drawn),-2,0,10,17*,-1,-12
C[C@H](CO)N1C[C@H](C)[C@@H](CN(C)C(=O)CC2CC2)Oc2cc(-c3ccccc3)ccc2S1(=O)=O,-6,3,-4,3,-1,-13
CCCc1cn(CC[C@H]2CC[C@H](NS(=O)(=O)c3ccccc3Cl)[C@H](CO)O2)nn1,-5,9,-3,4,-16,0
C[C@H]1CN([C@@H](C)CO)S(=O)(=O)c2ccc(C3=CCCCC3)cc2O[C@H]1CN(C)C(=O)Cc1ccncc1,-11,8,4,2,2,-7
COc1ccc(NC(=O)N(C)C[C@H]2Oc3c(NC(=O)C4CCOCC4)cccc3C(=O)N([C@@H](C)CO)C[C@@H]2C)cc1,-2,5,3,3,5,33
O=C(c1cnc2n(c1=O)CCS2)N1CCN(C(c2ccccc2)c2ccc(Cl)cc2)CC1 (stereo not drawn),-6,x,x,x,-24,76*
O=C1C(Cl)=C(NCCc2ccccc2)C(=O)N1CCc1ccccc1,1,x,x,x,-6,164*
CC(C)C[C@H](NS(=O)(=O)c1ccc(F)cc1F)C(=O)N1CCC[C@H]1C(=O)NCc1ccccc1,x,21,-5,23*,x,x
Oc1ccc(N2CCN(c3ccnc4cc(Cl)ccc34)CC2)cc1,1,0,-38*,-7,x,-32
CCOc1c2ccc(C(=O)NCCc3ccc(C)cc3)cc2nn1CC,0,-1,-24*,-13,8,-9
C[C@H]1CN([C@@H](C)CO)C(=O)c2cc(NC(=O)NC3CCCCC3)ccc2O[C@@H]1CN(C)C(=O)Nc1ccccc1,-5,157*,6,5,x,-6
C/C(=N/NC(=O)c1ccc2c(c1)OCO2)c1cccc([N+](=O)[O-])c1,0,7,14,-2,x,-4
O=C(C1=C[C@@H](c2ccc3c(c2)OCO3)C[C@@H](OCc2ccc(CO)cc2)O1)N1CCN(Cc2ccccc2)CC1,0,61,x,5,x,x
Cc1oc(-c2cccs2)nc1CN1CCN(C2CCCC2)C(CCO)C1 (stereo not drawn),-4,13,10,-5,-2,-10
CC(=O)Nc1ccc(S(=O)(=O)N2CCN(S(=O)(=O)c3ccccc3)CC2)cc1,3,0,6,2,-6,-4
COc1ccc(CNC(=O)COc2ccc(OC)cc2)cc1,-4,-1,5,-1,2,25
CCCNC(=O)N1[C@H](CO)[C@H](c2ccccc2)[C@@H]1CNC(=O)C1CCCCC1,x,5,0,-5,x,x
COc1ccc(Cl)cc1-n1c(=S)sc2c(=O)[nH]c(SCC(=O)C(C)(C)C)nc21,2,-2,-24*,1,2,-7
C[C@@H]1CN([C@@H](C)CO)C(=O)c2cc(NC(=O)c3ccncc3)ccc2O[C@@H](C)CCCCO[C@H]1CN(C)C(=O)Nc1cccc2ccccc12,0,3,-4,7,-19,-22
C[C@@H]1CN([C@@H](C)CO)S(=O)(=O)c2ccc(C3=CCCCC3)cc2O[C@H]1CN(C)Cc1cccnc1,-1,-11,-30,5,-5,-48
O=C(C1CCCC1)N1CC2(C1)[C@@H](c1ccccc1)[C@H](CO)N2C(=O)c1cccnc1,x,0,2,-1,x,x
C[C@H]1CN([C@@H](C)CO)S(=O)(=O)c2ccc(C3=CCCCC3)cc2O[C@@H]1CN(C)C(=O)Cc1ccccc1,-1,-8,-10,15*,0,-34
CC(=O)Nc1c(C(=O)O)[nH]c2ccccc12,0,x,x,x,-10,99*
SMILES,Cneo AK release,S100A4 inh HTS,Ecoli rRNA inh,SIRT5 block,PGC1a acetyl inh,Statin myotox sup
CC(C)NC(=O)Nc1cccc2c1O[C@H](CN(C)S(=O)(=O)c1cccs1)[C@@H](C)CN([C@@H](C)CO)C2=O,x,x,2,x,2,x
C[C@H]1CN([C@@H](C)CO)S(=O)(=O)c2ccc(C#Cc3ccc(F)cc3)cc2O[C@@H]1CN(C)S(C)(=O)=O,-12,-25,-3,13*,50,1
O=[N+]([O-])c1ccc2c(c1)C(N1CCN(CCO)CC1)Cc1ccc(F)cc1S2 (stereo not drawn),0,7,-2,x,-4,-4
CCc1cc2c(N3CCN(C(=O)c4ccco4)CC3)ncnc2s1,3,-3,-30*,1,2,0
Cc1noc(C)c1NC(=O)N(C)C[C@@H]1Oc2ncc(Br)cc2C(=O)N([C@@H](C)CO)C[C@H]1C,-1,-8,9,30*!,5,7
CC(=O)N1CC2(C1)[C@H](c1ccccc1)[C@@H](CO)N2C(=O)c1ccncc1,x,-9,-1,-4,-3,x
Cc1ccccc1-c1ccc([C@@H]2[C@@H](CO)N3C(=O)CN(C(=O)c4cccnc4)C[C@@H]23)cc1,x,x,-1,x,x,x
CCCN(CCC)Cc1c(C(=O)N/N=C/C(C)=C\c2ccccc2)nnn1-c1nonc1N,0,-5,8,16*,0,x
CC(C)CC#Cc1ccc2c(c1)O[C@@H](CN(C)C(=O)CC1CC1)[C@@H](C)CN([C@H](C)CO)S2(=O)=O,-3,2,-12,25*,-13,13
O=C(NC[C@@H]1N[C@@H](CO)[C@H]1c1ccc(C2=CCCCC2)cc1)c1cccc(F)c1,1,x,-61,3,9,-94
Cc1nc(-c2ccc(NC(=O)c3ccco3)cc2)cs1,-4,-15,-7,-1,-1,-122
Nc1c2ccccc2nc2ccccc12,0,-1,-43*!,-35,12,45
N#Cc1cccc(C#N)c1NCC1CCCO1 (stereo not drawn),-2,0,2,-3,43*,2
COc1ccc2c3c([nH]c2c1)[C@@H](CO)N(Cc1ccccc1OC)CC31CN(C)C1,x,11,-1,x,-2,x
CCC(CCC(=O)Nc1ccn(-c2ccccc2)n1)C(=O)O (stereo not drawn),6,x,x,x,5,121*
CCCN1C[C@H](C)[C@@H](OC)CN(C)C(=O)c2cc(NC(=O)c3cccc(F)c3)ccc2OC[C@@H]1C,117*,10,1,10,5,-22
O=C1C(c2ccccc2)C(c2ccccc2)NC(c2ccccc2)C1c1ccccc1 (stereo not drawn),3,x,x,x,-55,111*
